Measurements reported in ChEMBL document CHEMBL1833940, “Discovery of 3-(2,6-dichloro-3,5-dimethoxy-phenyl)-1-{6-[4-(4-ethyl-piperazin-1-yl)-phenylamino]-pyrimidin-4-yl}-1-methyl-urea (NVP-BGJ398), a potent and selective inhibitor of the fibroblast growth factor receptor family of receptor tyrosine kinase” (J Med Chem, 2011).
The source made the active and inactive calls. No cut-off for these calls is given here.

How the values were obtained:
[1] = target: Tyrosine-protein kinase Yes (Homo sapiens, UniProt P07947); assay: Inhibition of recombinant YES kinase
Method in brief: (§1)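 Purified recombinant kinases under optimized conditions with peptide substrates. ATP was set at each kinase's Km. Phosphorylation was read by microfluidic mobility-shift separation of substrate and product; IC50 determined.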

[2] = Tmax in tumor of RT112/luc1 cells implanted athymic nude mouse at 5 mg/kg, iv by LC/MS/MS analysis; type: ADME, organism-based, Neoplasm; set-up: dose 5 mg/kg, route intravenous
Method in brief: (§2)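 Female athymic nude mice carrying subcutaneous RT112/luc1 tumors (ca. 300–400 mm3). Dosing was 5 mg/kg iv by tail vein in NMP/PEG200 (1:9) or 20 mg/kg by oral gavage as a suspension in PEG300/D5W (2:1). Groups (n = 4) were sacrificed from 0.083 to 24 h. Plasma and tumor were measured by LC-MS/MS (LOQ 5 ng/mL, 10 ng/g). Noncompartmental analysis used the linear trapezoidal AUC; F was calculated from dose-normalized AUC.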

[3] = Oral bioavailability RT112/luc1 cells implanted athymic nude mouse; type: ADME, organism-based; conditions: in vivo; method in brief: as §2
[4] = Volume of distribution at steady state in Wistar rat at 5 mg/kg, iv by LC-MS/MS analysis; type: ADME, organism-based; set-up: dose 5 mg/kg, route intravenous; conditions: in vivo, read-out: Vdss
Method in brief: (§3)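 Female Wistar rats received 5 mg/kg iv into the femoral vein in NMP/PEG200 (1:9), or the monophosphate salt orally at 10 mg/kg (free base) in acetate buffer pH 4.6/PEG300. Serial sublingual plasma samples were taken from 0.083 to 24 h.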

[5] = Tmax in Wistar rat at 10 mg/kg, po by LC-MS/MS analysis; type: ADME, organism-based; set-up: dose 10 mg/kg, route oral; conditions: in vivo; method in brief: as §3
[6] = test system: UMUC3; assay: Antiproliferative activity against human UM-UC-3 cells after 72 hrs; type: functional, cell-based; conditions: UMUC3, 72 h
Method in brief: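 Bladder cancer lines from ATCC or DSMZ were seeded in 96-well plates (RT4, RT112 at 8500 cells/well; others at 5000 cells/well) in growth medium. Compound dilutions or DMSO were added 24 h later and incubated 72 h. Cells were fixed with glutaraldehyde, stained with 0.05% methylene blue and eluted with 3% HCl, then OD650 nm was read.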

[7] = target: Tyrosine-protein kinase Mer (Homo sapiens, UniProt Q12866); assay: Inhibition of recombinant MER
Method in brief: (§4)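 Purified recombinant kinases under optimized conditions, with peptide substrates and ATP at each kinase's Km. Phosphorylation was read out by microfluidic mobility shift, and IC50 values were obtained.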

[8] = target: Hepatocyte growth factor receptor (Homo sapiens, UniProt P08581); assay: Inhibition of recombinant MET
Method in brief: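 Purified recombinant kinases were tested under optimized conditions with peptide substrates. ATP was set at each kinase's Km. Phosphorylation was read out by microfluidic mobility shift, and IC50 values were determined.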

[9] = target: MAP kinase-activated protein kinase 5 (Homo sapiens, UniProt Q8IW41); assay: Inhibition of recombinant MK5; method in brief: as §1
[10] = target: MAP kinase-interacting serine/threonine-protein kinase 2 (Homo sapiens, UniProt Q9HBH9); assay: Inhibition of recombinant MNK2; method in brief: as §4
[11] = target: Casein kinase I isoform gamma-3 (Homo sapiens, UniProt Q9Y6M4); assay: Inhibition of recombinant CK1-gamma3; method in brief: as §1
[12] = target: Tyrosine-protein kinase CSK (Homo sapiens, UniProt P41240); assay: Inhibition of recombinant CSK; method in brief: as §4
[13] = target: Receptor tyrosine-protein kinase erbB-4 (Homo sapiens, UniProt Q15303); assay: Inhibition of recombinant ERBB4; method in brief: as §1
[14] = target: Insulin receptor (Homo sapiens, UniProt P06213); assay: Inhibition of recombinant INSR; method in brief: as §4
[15] = target: Tyrosine-protein kinase JAK1 (Homo sapiens, UniProt P23458); assay: Inhibition of recombinant JAK1; method in brief: as §1
[16] = target: Phosphatidylinositol 4,5-bisphosphate 3-kinase catalytic subunit delta isoform (Homo sapiens, UniProt O00329); assay: Inhibition of recombinant PI3Kdelta by luminescent kinase assay
[17] = Inhibition of recombinant PKA
Method in brief: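 Purified recombinant kinases with peptide substrates and ATP at each kinase's Km. Read-out was microfluidic mobility shift.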

[18] = target: Protein kinase C theta type (Homo sapiens, UniProt Q04759); assay: Inhibition of recombinant PKCtheta; method in brief: as §1
[19] = target: Tyrosine-protein kinase SYK (Homo sapiens, UniProt P43405); assay: Inhibition of recombinant SYK; method in brief: as §4
[20] = test system: RT-112; assay: Antitumor activity against human RT112 cells xenografted in athymic nude mouse assessed as tumor stasis at 30 mg/kg, po administered for 12 days; type: functional, organism-based; set-up: dose 30 mg/kg
Method in brief: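 Female HsdNpa:Athymic Nude-nu mice received RT112/luc1 cells (luciferase retroviral line; about 1–2×10^5 cells) into the bladder lumen. Oral treatment started 14 days after inoculation: suspension in PEG300/D5W (2:1) at 10 or 30 mg/kg/qd for 12 days. Tumor burden was measured by IVIS bioluminescence 10 min after iv D-luciferin. T/C was computed from change in light emission; ANOVA with Dunnett's test.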

[21] = test system: Rattus norvegicus; assay: Inhibition of FGFR autophosphorylation in RT112 tumor bearing po dosed nude rowett rat assessed as decrease in pMAPK concentration administered as a single dose by Western blot analysis; type: functional, organism-based
Method in brief: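 RT112 subcutaneous xenografts in female nude Rowett rats (n = 4). Single oral gavage of the monophosphate salt at 4.25 or 8.51 mg/kg (free base equivalents) in acetic acid–acetate buffer pH 4.6/PEG300 (1:1). Tumors were collected at time points up to 24 h, frozen, homogenized and lysed. Western blots probed pFRS2(Tyr196) and pMAPK, with total FRS2, total MAPK or β-tubulin as loading controls.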

[22] = test system: Rattus norvegicus; assay: Inhibition of FGFR autophosphorylation in RT112 tumor bearing nude rowett rat assessed as decrease in pFRS2 concentration at 4.25 to 8.51 mg/kg, po administered as a single dose after 24 hrs by Western blot analysis; type: functional, organism-based
Method in brief: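 RT112 tumor-bearing nude Rowett rats (n = 4) received a single oral dose of monophosphate salt at 4.25 or 8.51 mg/kg free base. Tumors were collected at time points up to 24 h and lysed in Tris/Triton buffer with vanadate and protease inhibitors. Western blots were run for pFRS2(Tyr196) and pMAPK, with total FRS2, total MAPK or β-tubulin as loading controls.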

[23] = test system: Mus musculus; assay: Toxicity in athymic nude mouse xenografted with human RT112 cells assessed as weight loss at 10 mg/kg, po administered for 12 days; type: organism-based, RT-112; set-up: dose 10 mg/kg, route oral; conditions: in vivo, 288 h
Method in brief: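 Female athymic nude mice carried orthotopic RT112/luc1 bladder tumors. Starting 14 days after inoculation, they were dosed orally at 0, 10 or 30 mg/kg/qd for 12 days as a suspension in PEG300/D5W (2:1). Body weight was recorded during treatment. Data are means ± SEM; ANOVA with Dunnett's test versus vehicle.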

[24] = test system: Tumour; assay: Drug uptake in tumour of nude Rowett rat bearing human RT112 cells at 4.25 mg/kg, po administered as a single dose after 3 hrs by LC-MS/MS analysis; type: ADME, organism-based, Neoplasm, RT-112; set-up: dose 4.25 mg/kg, route oral; conditions: in vivo
Method in brief: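 Nude Rowett rats bearing subcutaneous RT112 tumors (n = 4) received a single gavage of monophosphate salt at 4.25 or 8.51 mg/kg free base in acetate buffer pH 4.6/PEG300. Tumors were collected at intervals after dosing, frozen and homogenized in an equal volume of ice-cold PBS. Compound levels were measured by LC-MS/MS (LOQ 3 ng/mL).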

[25] = target: ALK tyrosine kinase receptor (Homo sapiens, UniProt Q9UM73); assay: Inhibition of recombinant ALK; method in brief: as §4

Sequence of Phosphatidylinositol 4,5-bisphosphate 3-kinase catalytic subunit delta isoform (O00329 whole entry, canonical isoform): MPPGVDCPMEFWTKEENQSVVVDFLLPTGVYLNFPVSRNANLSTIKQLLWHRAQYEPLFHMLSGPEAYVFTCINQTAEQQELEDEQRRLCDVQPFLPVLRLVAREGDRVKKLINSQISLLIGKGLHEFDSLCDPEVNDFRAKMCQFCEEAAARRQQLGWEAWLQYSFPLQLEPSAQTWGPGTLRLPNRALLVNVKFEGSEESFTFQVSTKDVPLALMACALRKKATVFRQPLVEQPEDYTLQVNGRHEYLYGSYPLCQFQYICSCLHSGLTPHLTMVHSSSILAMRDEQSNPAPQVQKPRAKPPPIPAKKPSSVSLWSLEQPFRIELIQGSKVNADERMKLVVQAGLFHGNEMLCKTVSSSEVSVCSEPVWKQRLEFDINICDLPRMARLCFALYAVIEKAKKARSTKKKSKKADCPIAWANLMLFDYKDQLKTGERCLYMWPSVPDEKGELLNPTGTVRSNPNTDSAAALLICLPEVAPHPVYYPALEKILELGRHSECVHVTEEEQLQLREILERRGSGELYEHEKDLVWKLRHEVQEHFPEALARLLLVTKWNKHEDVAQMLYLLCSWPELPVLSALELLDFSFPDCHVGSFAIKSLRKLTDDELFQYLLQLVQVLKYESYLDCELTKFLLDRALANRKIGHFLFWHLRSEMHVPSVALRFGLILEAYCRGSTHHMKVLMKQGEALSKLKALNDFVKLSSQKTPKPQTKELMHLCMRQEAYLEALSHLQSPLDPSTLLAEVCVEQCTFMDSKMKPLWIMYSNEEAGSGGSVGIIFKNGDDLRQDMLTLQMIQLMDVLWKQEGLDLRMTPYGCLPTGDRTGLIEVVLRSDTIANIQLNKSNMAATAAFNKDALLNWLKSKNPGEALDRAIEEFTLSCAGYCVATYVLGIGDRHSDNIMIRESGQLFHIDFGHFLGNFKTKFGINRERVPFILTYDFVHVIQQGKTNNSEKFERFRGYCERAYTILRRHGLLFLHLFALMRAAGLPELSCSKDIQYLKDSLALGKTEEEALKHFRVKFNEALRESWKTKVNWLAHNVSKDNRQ
Sequence of Tyrosine-protein kinase Yes (P07947 whole entry): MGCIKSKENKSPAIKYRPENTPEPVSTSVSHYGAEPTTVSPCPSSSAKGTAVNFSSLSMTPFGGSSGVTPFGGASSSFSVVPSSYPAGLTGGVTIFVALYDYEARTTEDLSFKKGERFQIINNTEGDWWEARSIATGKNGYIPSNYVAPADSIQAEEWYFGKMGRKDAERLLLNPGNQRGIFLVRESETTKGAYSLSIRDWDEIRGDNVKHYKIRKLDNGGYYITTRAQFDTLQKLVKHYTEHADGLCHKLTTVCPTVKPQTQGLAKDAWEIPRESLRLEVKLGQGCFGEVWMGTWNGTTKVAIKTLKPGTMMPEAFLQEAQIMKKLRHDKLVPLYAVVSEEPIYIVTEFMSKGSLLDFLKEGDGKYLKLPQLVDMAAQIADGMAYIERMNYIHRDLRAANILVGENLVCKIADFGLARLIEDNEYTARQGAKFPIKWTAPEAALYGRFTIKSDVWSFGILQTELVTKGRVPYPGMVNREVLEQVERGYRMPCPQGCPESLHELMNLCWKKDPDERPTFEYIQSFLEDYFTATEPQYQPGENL
Sequence of Tyrosine-protein kinase JAK1 (P23458 whole entry, canonical isoform): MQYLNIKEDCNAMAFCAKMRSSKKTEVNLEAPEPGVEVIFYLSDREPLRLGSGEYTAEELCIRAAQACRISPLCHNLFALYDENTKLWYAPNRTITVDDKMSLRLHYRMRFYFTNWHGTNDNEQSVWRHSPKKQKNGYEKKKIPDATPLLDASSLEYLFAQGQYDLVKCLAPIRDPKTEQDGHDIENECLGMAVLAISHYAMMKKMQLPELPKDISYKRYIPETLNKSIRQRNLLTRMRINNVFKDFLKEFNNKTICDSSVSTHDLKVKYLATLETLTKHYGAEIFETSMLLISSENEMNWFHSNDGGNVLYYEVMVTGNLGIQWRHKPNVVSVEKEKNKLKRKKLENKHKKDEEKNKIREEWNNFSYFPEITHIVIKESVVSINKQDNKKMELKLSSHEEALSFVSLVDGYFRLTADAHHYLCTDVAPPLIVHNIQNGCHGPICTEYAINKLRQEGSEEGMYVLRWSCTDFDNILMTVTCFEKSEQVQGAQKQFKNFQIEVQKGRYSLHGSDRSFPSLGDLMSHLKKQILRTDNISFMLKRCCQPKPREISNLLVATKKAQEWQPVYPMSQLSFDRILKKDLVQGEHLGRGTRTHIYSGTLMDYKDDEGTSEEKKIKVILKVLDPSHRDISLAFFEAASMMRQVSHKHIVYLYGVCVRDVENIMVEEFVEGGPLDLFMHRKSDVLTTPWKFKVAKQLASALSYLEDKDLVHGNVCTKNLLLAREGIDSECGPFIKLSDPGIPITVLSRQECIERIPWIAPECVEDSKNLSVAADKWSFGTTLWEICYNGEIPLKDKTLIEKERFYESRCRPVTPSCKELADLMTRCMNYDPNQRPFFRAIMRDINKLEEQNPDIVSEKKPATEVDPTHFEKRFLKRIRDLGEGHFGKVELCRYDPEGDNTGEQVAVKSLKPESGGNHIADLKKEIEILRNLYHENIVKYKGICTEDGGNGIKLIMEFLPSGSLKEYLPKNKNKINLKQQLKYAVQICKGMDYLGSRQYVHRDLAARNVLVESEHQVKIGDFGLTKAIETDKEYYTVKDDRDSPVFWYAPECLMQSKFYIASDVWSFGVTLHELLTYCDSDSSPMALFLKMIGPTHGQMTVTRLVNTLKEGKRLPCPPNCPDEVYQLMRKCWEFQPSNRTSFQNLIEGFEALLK
Sequence of Tyrosine-protein kinase CSK (P41240 whole entry): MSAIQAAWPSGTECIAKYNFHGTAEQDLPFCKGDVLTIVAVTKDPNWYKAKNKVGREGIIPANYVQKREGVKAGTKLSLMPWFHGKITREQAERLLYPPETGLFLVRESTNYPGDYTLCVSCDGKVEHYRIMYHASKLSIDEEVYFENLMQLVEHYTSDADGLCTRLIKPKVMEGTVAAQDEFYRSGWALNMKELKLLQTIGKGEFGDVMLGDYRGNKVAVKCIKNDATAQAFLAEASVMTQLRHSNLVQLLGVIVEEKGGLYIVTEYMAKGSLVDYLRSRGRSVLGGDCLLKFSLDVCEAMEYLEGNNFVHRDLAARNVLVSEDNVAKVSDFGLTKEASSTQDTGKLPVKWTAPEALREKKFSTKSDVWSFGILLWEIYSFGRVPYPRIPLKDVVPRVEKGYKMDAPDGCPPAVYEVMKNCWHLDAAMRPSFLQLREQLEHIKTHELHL
Sequence of MAP kinase-activated protein kinase 5 (Q8IW41 whole entry): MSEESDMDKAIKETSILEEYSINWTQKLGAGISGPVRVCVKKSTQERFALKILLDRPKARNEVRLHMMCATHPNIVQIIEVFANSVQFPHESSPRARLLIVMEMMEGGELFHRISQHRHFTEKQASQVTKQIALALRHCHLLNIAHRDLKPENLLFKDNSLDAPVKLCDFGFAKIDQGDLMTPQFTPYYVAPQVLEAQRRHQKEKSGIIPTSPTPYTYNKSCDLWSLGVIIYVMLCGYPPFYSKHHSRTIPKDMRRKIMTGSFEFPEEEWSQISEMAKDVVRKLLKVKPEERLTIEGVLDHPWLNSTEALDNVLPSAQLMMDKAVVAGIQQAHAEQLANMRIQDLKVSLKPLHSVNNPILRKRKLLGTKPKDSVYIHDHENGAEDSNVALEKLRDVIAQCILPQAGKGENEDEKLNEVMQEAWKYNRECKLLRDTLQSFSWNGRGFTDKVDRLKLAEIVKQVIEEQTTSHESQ
Sequence of Insulin receptor (P06213 28-758 limits assumed): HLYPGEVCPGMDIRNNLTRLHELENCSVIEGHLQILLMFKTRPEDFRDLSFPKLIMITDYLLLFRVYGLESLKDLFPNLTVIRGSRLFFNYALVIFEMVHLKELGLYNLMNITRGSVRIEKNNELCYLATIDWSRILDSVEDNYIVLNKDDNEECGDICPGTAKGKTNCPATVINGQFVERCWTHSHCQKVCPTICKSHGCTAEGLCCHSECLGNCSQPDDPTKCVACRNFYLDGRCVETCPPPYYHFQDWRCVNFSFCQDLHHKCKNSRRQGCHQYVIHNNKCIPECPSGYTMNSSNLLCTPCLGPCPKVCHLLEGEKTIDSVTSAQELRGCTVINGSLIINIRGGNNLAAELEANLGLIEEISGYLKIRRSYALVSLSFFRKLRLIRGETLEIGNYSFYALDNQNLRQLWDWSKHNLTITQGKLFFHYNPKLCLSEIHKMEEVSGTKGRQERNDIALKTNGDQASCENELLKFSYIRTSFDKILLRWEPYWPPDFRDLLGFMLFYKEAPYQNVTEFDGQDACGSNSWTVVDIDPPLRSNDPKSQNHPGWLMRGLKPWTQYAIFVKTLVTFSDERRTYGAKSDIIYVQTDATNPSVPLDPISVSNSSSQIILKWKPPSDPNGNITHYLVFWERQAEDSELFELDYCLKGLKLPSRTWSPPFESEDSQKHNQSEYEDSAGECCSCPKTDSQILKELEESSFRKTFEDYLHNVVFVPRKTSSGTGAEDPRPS
Sequence of Insulin receptor (P06213 763-1382 limits assumed): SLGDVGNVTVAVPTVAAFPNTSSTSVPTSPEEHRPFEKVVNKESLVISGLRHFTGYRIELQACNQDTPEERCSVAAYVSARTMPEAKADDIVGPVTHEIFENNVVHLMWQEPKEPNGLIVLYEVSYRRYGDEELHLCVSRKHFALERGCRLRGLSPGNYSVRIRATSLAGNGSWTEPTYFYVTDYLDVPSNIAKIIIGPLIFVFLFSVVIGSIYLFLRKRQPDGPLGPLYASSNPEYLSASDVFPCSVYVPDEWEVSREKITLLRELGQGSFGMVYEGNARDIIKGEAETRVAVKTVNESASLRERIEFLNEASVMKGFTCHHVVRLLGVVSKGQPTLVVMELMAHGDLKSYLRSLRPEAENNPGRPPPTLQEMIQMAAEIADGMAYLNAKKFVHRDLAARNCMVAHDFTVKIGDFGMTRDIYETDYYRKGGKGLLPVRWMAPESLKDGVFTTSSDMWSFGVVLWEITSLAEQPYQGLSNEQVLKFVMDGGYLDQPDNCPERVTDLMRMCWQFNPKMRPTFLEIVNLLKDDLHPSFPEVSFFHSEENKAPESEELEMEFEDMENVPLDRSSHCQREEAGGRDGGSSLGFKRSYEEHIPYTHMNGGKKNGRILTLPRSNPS

## CCN1CCN(c2ccc(Nc3cc(N(C)C(=O)Nc4c(Cl)c(OC)cc(OC)c4Cl)ncn3)cc2)CC1.O=P(O)(O)O [INFIGRATINIB PHOSPHATE]
[1]
  IC50: 1.1 µM
[2]
  Tmax: 2 h
[3]
  bioavailability: 32%
[4]
  Vd: 9.6 L/kg
[5]
  Tmax: 4 h
[6]
  IC50: > 3 µM
[7]
  IC50: > 10 µM
[8]
  IC50: > 10 µM
[9]
  IC50: > 10 µM
[10]
  IC50: > 10 µM
[11]
  IC50: > 10 µM
[12]
  IC50: > 10 µM
[13]
  IC50: > 10 µM
[14]
  IC50: > 10 µM
[15]
  IC50: > 10 µM
[16]
  IC50: > 9 µM
[17]
  IC50: > 10 µM
[18]
  IC50: > 10 µM
[19]
  IC50: > 10 µM
[20]
  Activity: Active
[21]
  inhibition: Dose-dependent effect
[22]
  inhibition: inactive
[23]
  Activity: Non-toxic
[24]
  Drug uptake: 0.83 nmol/g
[25]
  IC50: > 10 µM
